Assay results from ChEMBL document CHEMBL3779860, “A Designed Tryptophan- and Lysine/Arginine-Rich Antimicrobial Peptide with Therapeutic Potential for Clinical Antibiotic-Resistant Candida albicans Vaginitis” (J Med Chem, 2016).

Key:
Candida albicans [1] = test: Antimicrobial activity against antibiotic resistant Candida albicans clinical isolate 08030809 compound treated in PBS solution measured after 36 hrs by disc diffusion method; assay type: functional; conditions: isolate 08030809, 36 h
Summary of the method: (§1)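 Salt-tolerance test: peptide at 2 mg/mL was prepared in sterile ddH2O, in 150 mM NaCl, or in PBS (150 mM NaCl, 2.7 mM KCl, 1.5 mM KH2PO4, 8 mM K2HPO4, pH 7.2). Anti-C. albicans activity was then assessed by inhibition zone on Sabouraud medium with 0.7% agar.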

Candida albicans [2] = test: Antimicrobial activity against antibiotic resistant Candida albicans clinical isolate 08032710 compound treated in PBS solution measured after 36 hrs by disc diffusion method; assay type: functional; conditions: isolate 08032710, 36 h; summary of the method: as §1
Candida albicans [3] = test: Antimicrobial activity against antibiotic resistant Candida albicans clinical isolate 08032815 compound treated in NaCl solution measured after 36 hrs by disc diffusion method; assay type: functional; conditions: isolate 08032815, 36 h; summary of the method: as §1
Candida albicans [4] = test: Antimicrobial activity against antibiotic resistant Candida albicans clinical isolate 08032821 compound treated in NaCl solution measured after 36 hrs by disc diffusion method; assay type: functional; conditions: isolate 08032821, 36 h; summary of the method: as §1
Candida albicans [5] = test: Antimicrobial activity against antibiotic resistant Candida albicans clinical isolate 08022710 after 16 hrs by broth dilution method; assay type: functional; conditions: isolate 08022710, 16 h
Summary of the method: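 Broth microdilution in Sabouraud liquid medium. Samples are stocks in 0.9% NaCl, 10 µL added to 90 µL broth plus 100 µL of 2 × 10^5 CFU/mL yeast suspension. Incubated 16 h at 28°C, growth read by A600. MIC is the lowest concentration completely inhibiting growth; mean of three independent experiments.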

Candida albicans [6] = test: Antimicrobial activity against antibiotic resistant Candida albicans clinical isolate 08032815 after 16 hrs by broth dilution method; assay type: functional; conditions: isolate 08032815, 16 h
Summary of the method: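 Broth dilution MIC. Samples were serially diluted in 0.9% NaCl and mixed with Sabouraud broth and yeast suspension at 2 × 10^5 CFU/mL, then incubated 16 h at 28°C. Growth was read at 600 nm. MIC is the lowest concentration giving complete growth inhibition, reported as mean of three independent experiments.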

Escherichia coli = test: Antimicrobial activity against Escherichia coli ATCC 25922 assessed as inhibition of […] growth after 16 hrs by broth dilution method; assay type: functional; conditions: ATCC 25922, 16 h
Summary of the method: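 Broth dilution in LB broth; 100 µL of 2 × 10^5 CFU/mL bacterial suspension plus 10 µL sample (stock series in 0.9% NaCl) in 90 µL broth, 37°C for 16 h. Growth read as A600; MIC is the lowest concentration completely inhibiting growth. Mean of three independent experiments run in duplicate.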

Candida albicans [7] = test: Antimicrobial activity against antibiotic resistant Candida albicans clinical isolate 08030809 assessed as clone count at 5 times MIC after 24 hrs by colony counting assay (Rvb > 10^5 CFU); assay type: functional
Candida albicans [8] = test: Antimicrobial activity against antibiotic resistant Candida albicans clinical isolate 08030809 assessed as clone count at 10 times MIC after 3 hrs by colony counting assay (reference value: 3687 +/- 543 CFU); assay type: functional
Candida albicans [9] = test: Antimicrobial activity against antibiotic resistant Candida albicans clinical isolate 08030809 assessed as clone count at 10 times MIC after 6 hrs by colony counting assay (reference value: 14536 +/- 2467 CFU); assay type: functional
Candida albicans [10] = test: Antimicrobial activity against antibiotic resistant Candida albicans clinical isolate 08030809 assessed as clone count at 5 times MIC after 1 min by colony counting assay (reference value: 62 +/- 7 CFU); assay type: functional
Mus musculus [11] = test: Antiinflammatory activity in antibiotic resistant Candida albicans clinical isolate 08030809 induced mouse vaginitis model assessed as reduction in IL-1beta secretion in vaginal tissue administered as intravaginal instillation measured on day 10 by ELISA; assay type: functional, organism-based; conditions: Vagina
Summary of the method: (§2)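 Same estradiol-primed mouse model, infected intravaginally with C. albicans 08030809 and treated by intravaginal instillation (20 µL/mouse). Vaginal canals excised on day 10 of treatment and homogenised in 0.9% NaCl. Supernatant taken after 2,000 g for 15 min. TNF-α, IL-6, IL-1β and IL-10 measured by ELISA. Mean ± SE of three independent experiments; unpaired t-test versus vehicle.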

Candida albicans [12] = test: Antimicrobial activity against antibiotic resistant Candida albicans clinical isolate 08030809 assessed as clone count at 10 times MIC after 1 min by colony counting assay (reference value: 62 +/- 7 CFU); assay type: functional
Candida albicans [13] = test: Antimicrobial activity against antibiotic resistant Candida albicans clinical isolate 08030809 assessed as clone count at 10 times MIC after 10 mins by colony counting assay (reference value: 102 +/- 11 CFU); assay type: functional
Mus musculus [14] = test: Antiinflammatory activity in antibiotic resistant Candida albicans clinical isolate 08030809 induced mouse vaginitis model assessed as reduction in IL-10 secretion in vaginal tissue at 20 ug administered as intravaginal instillation measured on day 10 by ELISA; assay type: functional, Vagina; summary of the method: as §2
Mus musculus [15] = test: Antiinflammatory activity in antibiotic resistant Candida albicans clinical isolate 08030809 induced mouse vaginitis model assessed as reduction in IL-1beta secretion in vaginal tissue at 50 ug administered as intravaginal instillation measured on day 10 by ELISA; assay type: functional, Vagina; summary of the method: as §2
Mus musculus [16] = test: Antiinflammatory activity in antibiotic resistant Candida albicans clinical isolate 08030809 induced mouse vaginitis model assessed as reduction in IL-10 secretion in vaginal tissue at 50 ug administered as intravaginal instillation measured on day 10 by ELISA; assay type: functional, Vagina; summary of the method: as §2
Candida albicans [17] = test: Antimicrobial activity against antibiotic resistant Candida albicans clinical isolate 08030809 in mouse vaginitis model assessed as colony count in lavage liquid of vagina at 20 ug administered as intravaginal instillation measured on day 16; assay type: functional
Candida albicans [18] = test: Antimicrobial activity against antibiotic resistant Candida albicans clinical isolate 08030809 in mouse vaginitis model assessed as decrease in colony count in lavage liquid of vagina at 20 ug administered as intravaginal instillation measured on day 11; assay type: functional
Candida albicans [19] = test: Antimicrobial activity against antibiotic resistant Candida albicans clinical isolate 08030809 in mouse vaginitis model assessed as decrease in colony count in lavage liquid of vagina at 20 ug administered as intravaginal instillation measured on day 6; assay type: functional
Candida albicans [20] = test: Antimicrobial activity against antibiotic resistant Candida albicans clinical isolate 08030809 in mouse vaginitis model assessed as decrease in colony count in lavage liquid of vagina at 50 ug administered as intravaginal instillation measured on day 16; assay type: functional
Candida albicans [21] = test: Antimicrobial activity against antibiotic resistant Candida albicans clinical isolate 08030809 in mouse vaginitis model assessed as decrease in colony count in lavage liquid of vagina at 50 ug administered as intravaginal instillation measured on day 11; assay type: functional
Candida albicans [22] = test: Antimicrobial activity against antibiotic resistant Candida albicans clinical isolate 08030809 in mouse vaginitis model assessed as decrease in colony count in lavage liquid of vagina administered as intravaginal instillation measured on day 1, 6, 11, 16; assay type: functional, organism-based

Which results are given for H-VKRWKKWRWKWKKWV-NH2?
MIC (Candida albicans [1]): 1.4 µg/mL; MIC (Candida albicans [2]): 2.79 µg/mL; MIC (Candida albicans [3]): 2.79 µg/mL; MIC (Candida albicans [4]): 2.65 µg/mL; MIC (Candida albicans [5]): 4.69 µg/mL; MIC (Candida albicans [6]): 2.79 µg/mL; MIC (Escherichia coli): 9.38 µg/mL; Activity (Candida albicans [7]): 0 CFU; Activity (Candida albicans [8]): 0 CFU; Activity (Candida albicans [9]): 0 CFU; Activity (Candida albicans [10]): 10 CFU; Activity (Mus musculus [11]): Dose-dependent effect; Activity (Candida albicans [12]): 6 CFU; Activity (Candida albicans [13]): 4 CFU; inhibition (INH) (Mus musculus [14]): 39%; inhibition (INH) (Mus musculus [15]): 63%; inhibition (INH) (Mus musculus [16]): 45%; Activity (Candida albicans [17]): 5.4 ×10³ CFU/ml; inhibition (INH) (Candida albicans [18]): 37%; inhibition (INH) (Candida albicans [19]): 22%; inhibition (INH) (Candida albicans [20]): 83%; inhibition (INH) (Candida albicans [21]): 66%; inhibition (Candida albicans [22]): Dose-dependent effect
